# Reference: ChEMBL document CHEMBL1141647, “Novel ofloxacin derivatives: synthesis, antimycobacterial and toxicological evaluation” (Bioorg Med Chem Lett, 2008)
# Experiments:
# Vero = assay: Cytotoxicity against african green monkey Vero cells after 72 hrs by MTT assay; assay type: cell-based; conditions: Chlorocebus sabaeus
# In short: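 Vero cells exposed for 72 h; tested up to 62.5 µg/mL. Viability was read as cellular conversion of MTT to formazan, and IC50 was reported in µM.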
# [1] = test system: Mycolicibacterium smegmatis; assay: Antimycobacterial activity against Mycobacterium smegmatis ATCC 14468 by agar dilution method; assay type: functional
# In short: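 MC² (M. smegmatis) growth inhibition; MIC99 taken as the lowest concentration giving complete inhibition of bacterial growth, in µM.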
# [2] = test system: Mycobacterium tuberculosis; assay: Antimycobacterial activity against Mycobacterium tuberculosis H37Rv by agar dilution method; assay type: functional
# In short: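 MIC99 was taken as the lowest concentration giving complete inhibition of bacterial growth.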
# Mus musculus [3] = assay: Phototoxic effect in UV light irradiated mouse assessed as number of mouse bearing erythema at 140 mg/kg, after 24 hrs relative to control; assay type: ADME, organism-based; parameters: dose 140 mg/kg; conditions: in vivo
# In short: (§1)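 Mice received 140 mg/kg and were UV-irradiated immediately after dosing, irradiation ending at 4 h. Both ears were scored for erythema at 0, 4, 24, 48, 72 and 96 h, counted as the number of mice with erythema. Vehicle control was 0.5% aqueous sodium carboxymethylcellulose at 10 mL/kg.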
# Mus musculus [4] = assay: Phototoxic effect in UV light irradiated mouse assessed as ear thickness at 140 mg/kg, after 72 hrs relative to control; assay type: ADME, organism-based; parameters: dose 140 mg/kg; conditions: in vivo
# In short: (§2)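 Mice dosed at 140 mg/kg and exposed to UV immediately after dosing. Irradiation ended at 4 h. Ear thickness (mm) was measured at 0 (pre-dose), 4, 24, 48, 72 and 96 h, left and right ears averaged, mean ± SEM. Comparison was against vehicle controls (0.5% aqueous sodium carboxymethylcellulose, 10 mL/kg) and against the 0 h reading.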
# Mus musculus [5] = assay: Phototoxic effect in UV light irradiated mouse assessed as number of mouse bearing erythema at 140 mg/kg, after 48 hrs relative to control; assay type: ADME, organism-based; parameters: dose 140 mg/kg; conditions: in vivo; in short: as §1
# Mus musculus [6] = assay: Phototoxic effect in UV light irradiated mouse assessed as ear thickness at 140 mg/kg, after 4 hrs relative to control; assay type: ADME, organism-based; parameters: dose 140 mg/kg; conditions: in vivo; in short: as §2
# DNA gyrase subunit A = DNA gyrase subunit A (Mycolicibacterium smegmatis, UniProt Q59556); assay: Inhibition of Mycobacterium smegmatis DNA gyrase
# In short: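 Inhibition of DNA supercoiling by M. smegmatis (MC²) gyrase, run under standard assay conditions. Varying compound amounts were tested against a fixed amount of enzyme, and IC50 was derived from that series. Relaxed circular DNA served as marker, 5% DMSO as solvent control, and moxifloxacin at 5 µg/mL as positive control.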
# Mus musculus [7] = assay: Phototoxic effect in UV light irradiated mouse assessed as ear thickness at 140 mg/kg, after 96 hrs relative to control; assay type: ADME, organism-based; parameters: dose 140 mg/kg; conditions: in vivo; in short: as §2
# Mus musculus [8] = assay: Phototoxic effect in UV light irradiated mouse assessed as number of mouse bearing erythema at 140 mg/kg, after 72 hrs relative to control; assay type: ADME, organism-based; parameters: dose 140 mg/kg; conditions: in vivo; in short: as §1
# Mus musculus [9] = assay: Phototoxic effect in UV light irradiated mouse assessed as ear thickness at 140 mg/kg, after 24 hrs relative to control; assay type: ADME, organism-based; parameters: dose 140 mg/kg; conditions: in vivo; in short: as §2
# Mus musculus [10] = assay: Phototoxic effect in UV light irradiated mouse assessed as ear thickness at 140 mg/kg, after 48 hrs relative to control; assay type: ADME, organism-based; parameters: dose 140 mg/kg; conditions: in vivo; in short: as §2
# Mus musculus [11] = assay: Phototoxic effect in mouse assessed as ear thickness at 140 mg/kg administered before UV light exposure relative to control; assay type: ADME, organism-based; parameters: dose 140 mg/kg; conditions: in vivo; in short: as §2
# Mus musculus [12] = assay: Phototoxic effect in mouse assessed as number of mouse bearing erythema at 140 mg/kg administered before UV light exposure relative to control; assay type: ADME, organism-based; parameters: dose 140 mg/kg; conditions: in vivo; in short: as §1
# Mus musculus [13] = assay: Phototoxic effect in UV light irradiated mouse assessed as number of mouse bearing erythema at 140 mg/kg, after 96 hrs relative to control; assay type: ADME, organism-based; parameters: dose 140 mg/kg; conditions: in vivo; in short: as §1
# Mus musculus [14] = assay: Phototoxic effect in UV light irradiated mouse assessed as number of mouse bearing erythema at 140 mg/kg, after 4 hrs relative to control; assay type: ADME, organism-based; parameters: dose 140 mg/kg; conditions: in vivo; in short: as §1
# Chain of DNA gyrase subunit A (Q59556 whole entry): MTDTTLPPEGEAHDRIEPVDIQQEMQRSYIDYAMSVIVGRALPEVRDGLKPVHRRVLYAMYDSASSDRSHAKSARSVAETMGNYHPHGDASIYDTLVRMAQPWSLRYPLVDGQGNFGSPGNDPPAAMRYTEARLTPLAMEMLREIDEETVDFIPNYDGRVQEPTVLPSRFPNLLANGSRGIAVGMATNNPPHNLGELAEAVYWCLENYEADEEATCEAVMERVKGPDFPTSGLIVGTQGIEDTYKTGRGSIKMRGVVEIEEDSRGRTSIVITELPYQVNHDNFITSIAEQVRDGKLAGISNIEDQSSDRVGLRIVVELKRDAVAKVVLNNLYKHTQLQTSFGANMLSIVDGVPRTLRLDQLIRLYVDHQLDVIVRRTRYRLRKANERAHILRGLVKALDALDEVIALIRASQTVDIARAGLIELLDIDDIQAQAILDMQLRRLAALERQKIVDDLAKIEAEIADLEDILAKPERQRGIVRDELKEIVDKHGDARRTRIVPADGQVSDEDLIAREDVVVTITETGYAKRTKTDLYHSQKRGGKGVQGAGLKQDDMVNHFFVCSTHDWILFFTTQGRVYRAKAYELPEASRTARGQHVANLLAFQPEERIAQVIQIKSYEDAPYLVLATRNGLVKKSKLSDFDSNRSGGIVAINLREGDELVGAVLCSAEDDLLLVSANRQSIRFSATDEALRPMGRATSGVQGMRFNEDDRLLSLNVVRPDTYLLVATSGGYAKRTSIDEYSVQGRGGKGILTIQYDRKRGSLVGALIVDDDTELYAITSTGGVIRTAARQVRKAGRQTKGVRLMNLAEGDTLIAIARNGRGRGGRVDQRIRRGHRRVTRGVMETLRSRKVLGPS
compound,measurement,setting,value
CC1COc2c(N3CCN(C(=O)c4ccco4)CC3)c(F)c([N+](=O)[O-])c3c(=O)c(C(=O)O)cn1c23 (centres undefined),IC50,Vero,64.2 µM
same,MIC99,[1],3.21 µM
same,MIC99,[2],0.8 µM
CC1COc2c(N3CCN(C(=O)c4ccco4)CC3)c(F)cc3c(=O)c(C(=O)O)cn1c23 (centres undefined),Activity,Mus musculus [3],Non-toxic
same,Activity,Mus musculus [4],0.29 mm
same,Activity,Mus musculus [5],Non-toxic
same,MIC99,[1],3.53 µM
same,Activity,Mus musculus [6],0.3 mm
same,IC50,DNA gyrase subunit A,> 113 µM
same,Activity,Mus musculus [7],0.3 mm
same,Activity,Mus musculus [8],Non-toxic
same,Activity,Mus musculus [9],0.29 mm
same,Activity,Mus musculus [10],0.29 mm
same,Activity,Mus musculus [11],0.29 mm
same,Activity,Mus musculus [12],Non-toxic
same,MIC99,[2],7.09 µM
same,Activity,Mus musculus [13],Non-toxic
COc1cc2c(cc1OC)CN(c1c(F)c([N+](=O)[O-])c3c(=O)c(C(=O)O)cn4c3c1OCC4C)CC2 (centres undefined),IC50,Vero,62.5 µM
same,MIC99,[1],12.5 µM
same,MIC99,[2],1.56 µM
CC1COc2c(N3CCn4cc(C(=O)O)nc4C3)c(F)c(N)c3c(=O)c(C(=O)O)cn1c23 (centres undefined),IC50,Vero,> 141 µM
same,MIC99,[1],5.28 µM
same,MIC99,[2],0.88 µM
CC1COc2c(N3CCN(Cc4ccc5c(c4)OCO5)CC3)c(F)cc3c(=O)c(C(=O)O)cn1c23 (centres undefined),MIC99,[1],26 µM
same,MIC99,[2],6.5 µM
CC1COc2c(N3CCC4(CC3)OCCO4)c(F)c([N+](=O)[O-])c3c(=O)c(C(=O)O)cn1c23 (centres undefined),IC50,Vero,139 µM
same,MIC99,[1],3.47 µM
same,MIC99,[2],0.21 µM
CC1COc2c(N3CCC4(CC3)OCCO4)c(F)cc3c(=O)c(C(=O)O)cn1c23 (centres undefined),IC50,Vero,155 µM
same,Activity,Mus musculus [3],Toxic
same,Activity,Mus musculus [4],0.32 mm
same,MIC99,[1],3.86 µM
same,Activity,Mus musculus [6],0.37 mm
same,IC50,DNA gyrase subunit A,124 µM
same,Activity,Mus musculus [7],0.35 mm
same,Activity,Mus musculus [14],Toxic
same,Activity,Mus musculus [9],0.32 mm
same,Activity,Mus musculus [10],0.31 mm
same,Activity,Mus musculus [11],0.34 mm
same,Activity,Mus musculus [12],Non-toxic
same,MIC99,[2],0.47 µM
same,Activity,Mus musculus [13],Non-toxic
Cc1onc(-c2c(F)cccc2F)c1C(=O)N1CCN(c2c(F)cc3c(=O)c(C(=O)O)cn4c3c2OCC4C)CC1 (centres undefined),MIC99,[1],44 µM
same,MIC99,[2],11 µM
CC1COc2c(N3CCN(C(=O)C4COc5ccccc5O4)CC3)c(F)c([N+](=O)[O-])c3c(=O)c(C(=O)O)cn1c23 (centres undefined),IC50,Vero,113 µM
same,MIC99,[1],11.3 µM
same,MIC99,[2],2.81 µM
CC1COc2c(N3CCn4cc(C(=O)O)nc4C3)c(F)cc3c(=O)c(C(=O)O)cn1c23 (centres undefined),IC50,Vero,> 146 µM
same,MIC99,[1],29.2 µM
same,MIC99,[2],0.91 µM
CC1COc2c(N3CCC(n4c(=O)[nH]c5cc(Cl)ccc54)CC3)c(F)cc3c(=O)c(C(=O)O)cn1c23 (centres undefined),IC50,Vero,> 122 µM
same,MIC99,[1],48.7 µM
same,MIC99,[2],1.52 µM
CC1COc2c(N3CCN(C(=O)C4COc5ccccc5O4)CC3)c(F)cc3c(=O)c(C(=O)O)cn1c23 (centres undefined),MIC99,[1],49.1 µM
same,MIC99,[2],12.3 µM
CC1COc2c(N3CCN(C)C(c4ccccc4)C3)c(F)cc3c(=O)c(C(=O)O)cn1c23 (centres undefined),MIC99,[1],114 µM
same,MIC99,[2],14.3 µM
CC1COc2c(N3CCC(O)(c4ccc(Cl)cc4)CC3)c(F)c([N+](=O)[O-])c3c(=O)c(C(=O)O)cn1c23 (centres undefined),IC50,Vero,60.4 µM
same,MIC99,[1],6.04 µM
same,MIC99,[2],1.51 µM
CC1CN(c2c(F)c([N+](=O)[O-])c3c(=O)c(C(=O)O)cn4c3c2OCC4C)CC(C)O1 (centres undefined),IC50,Vero,148 µM
same,MIC99,[1],1.85 µM
same,IC50,DNA gyrase subunit A,> 119 µM
same,MIC99,[2],1.85 µM
CC1CN(c2c(F)cc3c(=O)c(C(=O)O)cn4c3c2OCC4C)CC(C)O1 (centres undefined),IC50,Vero,> 166 µM
same,MIC99,[1],4.14 µM
same,IC50,DNA gyrase subunit A,> 133 µM
same,MIC99,[2],4.14 µM
CC1COc2c(N3CCN(Cc4ccc5c(c4)OCO5)CC3)c(F)c([N+](=O)[O-])c3c(=O)c(C(=O)O)cn1c23 (centres undefined),IC50,Vero,119 µM
same,MIC99,[1],1.48 µM
same,MIC99,[2],2.96 µM
CC1COc2c(N3CCc4ccccc4C3C(=O)NC(C)(C)C)c(F)c([N+](=O)[O-])c3c(=O)c(C(=O)O)cn1c23 (centres undefined),IC50,Vero,116 µM
same,MIC99,[1],2.89 µM
same,IC50,DNA gyrase subunit A,92.8 µM
same,MIC99,[2],1.45 µM
CC1COc2c(N3CCC4(CC3)OCCO4)c(F)c(N)c3c(=O)c(C(=O)O)cn1c23 (centres undefined),IC50,Vero,> 149 µM
same,MIC99,[1],11.2 µM
same,MIC99,[2],3.72 µM
CC1COc2c(N3CCN(C(c4ccccc4)c4ccc(Cl)cc4)CC3)c(F)cc3c(=O)c(C(=O)O)cn1c23 (centres undefined),MIC99,[1],45.6 µM
same,MIC99,[2],5.71 µM
CC1COc2c(N3CCc4ccccc4C3C(=O)NC(C)(C)C)c(F)cc3c(=O)c(C(=O)O)cn1c23 (centres undefined),IC50,Vero,127 µM
same,MIC99,[1],50.7 µM
same,MIC99,[2],3.16 µM
CC1COc2c(N3CCSCC3)c(F)cc3c(=O)c(C(=O)O)cn1c23 (centres undefined),IC50,Vero,> 172 µM
same,MIC99,[1],4.28 µM
same,IC50,DNA gyrase subunit A,110 µM
same,MIC99,[2],2.14 µM
Cc1onc(-c2c(F)cccc2F)c1C(=O)N1CCN(c2c(F)c([N+](=O)[O-])c3c(=O)c(C(=O)O)cn4c3c2OCC4C)CC1 (centres undefined),IC50,Vero,102 µM
same,MIC99,[1],1.27 µM
same,MIC99,[2],5.1 µM
CC1COc2c(N3CCN(C)C(c4ccccc4)C3)c(F)c([N+](=O)[O-])c3c(=O)c(C(=O)O)cn1c23 (centres undefined),IC50,Vero,130 µM
same,MIC99,[1],6.49 µM
same,MIC99,[2],3.23 µM
CC1COc2c(N3CCC(n4c(=O)[nH]c5cc(Cl)ccc54)CC3)c(F)c([N+](=O)[O-])c3c(=O)c(C(=O)O)cn1c23 (centres undefined),IC50,Vero,112 µM
same,MIC99,[1],1.39 µM
same,MIC99,[2],0.34 µM
CC1COc2c(N3CCC(O)(c4ccc(Cl)cc4)CC3)c(F)cc3c(=O)c(C(=O)O)cn1c23 (centres undefined),MIC99,[1],26.4 µM
same,MIC99,[2],6.62 µM
COc1cc2c(cc1OC)CN(c1c(F)cc3c(=O)c(C(=O)O)cn4c3c1OCC4C)CC2 (centres undefined),IC50,Vero,> 138 µM
same,MIC99,[1],13.8 µM
same,MIC99,[2],1.72 µM
CC1COc2c(N3CCN(C)CC3)c(F)cc3c(=O)c(C(=O)O)cn1c23.Cl (centres undefined),Activity,Mus musculus [4],0.35 mm
same,Activity,Mus musculus [6],0.32 mm
same,Activity,Mus musculus [7],0.35 mm
same,Activity,Mus musculus [9],0.29 mm
same,Activity,Mus musculus [10],0.3 mm
same,Activity,Mus musculus [11],0.29 mm
CCn1cc(C(=O)O)c(=O)c2cc(F)c(N3CCNC(C)C3)c(F)c21 (centres undefined) [LOMEFLOXACIN],Activity,Mus musculus [3],Toxic
same,Activity,Mus musculus [4],0.64 mm
same,Activity,Mus musculus [5],Toxic
same,Activity,Mus musculus [6],0.4 mm
same,Activity,Mus musculus [7],0.6 mm
same,Activity,Mus musculus [14],Toxic
same,Activity,Mus musculus [8],Toxic
same,Activity,Mus musculus [9],0.48 mm
same,Activity,Mus musculus [10],0.53 mm
same,Activity,Mus musculus [11],0.31 mm
same,Activity,Mus musculus [12],Non-toxic
same,Activity,Mus musculus [13],Toxic
